Activity calls are given as the source filed them. The rule behind the calls is not given here.
Experiments:
Candida albicans [1] = test: Induction of membrane permeabilization in Candida albicans assessed as calcein release at 11.6 uM after 90 min; assay type: functional
In short: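 Early-stationary C. albicans loaded with 5 μM (final) calcein-AM, 2 h room temperature, washed four times; 10⁶ cells with peptide, fluorescence (ex 485/em 530 nm) read every 5 min for 90 min; 100% from boiled cells (10 min), background from untreated cells; % release = (I_r − I_bkg)/(I_int − I_bkg) × 100; three independent experiments, mean ± SD.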

Candida albicans [2] = test: Induction of ATP efflux in Candida albicans CAF4-2 at 11.6 uM; assay type: functional, organism-based
In short: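 C. albicans CAF4-2 (10⁴ cells) mixed with peptide (Hst 5 31 μM, hBD-2 11.6 μM, hBD-3 1 μM), some cells pretreated 2 h with 1 mM NaN₃; extracellular ATP read by luminometry at 0, 5, 15, 30, 45 and 60 min; quantified against per-experiment ATP standard curves as pmol ATP per 10⁴ cells.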

Candida albicans [3] = test: Cell death in Candida albicans CAF4-2 at >= 0.8 uM in presence of 1 mM NaN3 relative to control
Candida albicans [4] = test: Cell death in Candida albicans CAF4-2 at <= 0.6 uM in the presence of 1 mM NaN3 relative to control; assay type: functional
Nakaseomyces glabratus [5] = test: Fungicidal activity against Candida glabrata 931010 at 0.8 uM; assay type: functional
Candida albicans [6] = test: Antimicrobial activity against Candida albicans at 1.0 uM in presence of 50 mM NaPB; assay type: functional
In short: (§1)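 YNB-grown yeast washed twice and resuspended at 10⁶ cells/ml in 10, 20, 50 or 100 mM sodium phosphate buffer, pH 7.4; peptide 0.2 to 1.0 μM for 1 h at 30°C. Diluted aliquots of 500 cells plated on YNB agar, 48 h at room temperature. Loss of viability = [1 − (treated colonies/buffer-only colonies)] × 100; at least three independent experiments.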

Nakaseomyces glabratus [7] = test: Fungicidal activity against Candida glabrata 932474 at 0.8 uM; assay type: functional
Candida albicans [8] = test: Antimicrobial activity against Candida albicans at 1.0 uM in presence of 10 mM NaPB; assay type: functional; in short: as §1
Candida albicans [9] = test: Fungicidal activity against Candida albicans CAF4-2 at 0.8 uM; assay type: functional
Candida albicans [10] = test: Antimicrobial activity against Candida albicans at 1.0 uM in presence of 20 mM NaPB; assay type: functional; in short: as §1
Candida albicans [11] = test: Induction of ATP efflux in Candida albicans CAF4-2 at 31 uM; assay type: functional, organism-based
In short: (§2)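 10⁴ C. albicans cells given 31 μM Hst 5 or 1 μM hBD-3, with or without 2 h pretreatment in 1 mM NaN₃. Extracellular ATP read by luminometry at 0, 5, 15, 30, 45 and 60 min. Values come from per-experiment ATP standard curves, as pmol ATP per 10⁴ cells.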

Nakaseomyces glabratus [12] = test: Fungicidal activity against Candida glabrata 932474 at 31 uM; assay type: functional
Candida albicans [13] = test: Induction of ATP efflux in Candida albicans CAF4-2 at 31 uM in presence of 1 mM sodium azide; assay type: functional, organism-based; in short: as §2
Candida albicans [14] = test: Induction of membrane permeabilization in Candida albicans assessed as calcein release at 32 uM after 90 min; assay type: functional
In short: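 Early-stationary yeast washed in 10 mM NaPB, loaded at 10⁷/ml with 5 μM (final) calcein-AM for 2 h at room temperature, then washed four times; 10⁶ cells given 0.8 μM hBD-3 or 32 μM Hst 5. Fluorescence (ex 485/em 530 nm) read every 5 min for 90 min. Percent release = (I_r − I_bkg)/(I_int − I_bkg) × 100, where I_int comes from boiling 10 min. Mean ± SD of three experiments.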

Candida albicans [15] = test: Fungicidal activity against Candida albicans CAF4-2 at 31 uM; assay type: functional
Nakaseomyces glabratus [16] = test: Fungicidal activity against Candida glabrata 931010 at 31 uM; assay type: functional
Candida albicans [17] = test: Antimicrobial activity against Candida albicans at 11.6 uM in presence of 10 mM NaPB; assay type: functional
In short: (§3)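 YNB-grown C. albicans (CAF4-2) washed and resuspended at 10⁶ cells/ml in 10, 20, 50 or 100 mM sodium phosphate buffer pH 7.4; peptide 2.9 to 11.6 μM, 1 h at 30°C; 500-cell aliquots plated on YNB agar, 48 h room temperature; loss of viability = [1 − (treated/buffer-only colonies)] × 100; at least three independent experiments, mean ± SD.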

Nakaseomyces glabratus [18] = test: Fungicidal activity against Candida glabrata 932474 at 11.6 uM; assay type: functional
In short: (§4)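 C. albicans CAF4-2 and C. glabrata 931010 or 932474 at 10⁶/ml in 10 mM sodium phosphate pH 7.4, exposed to one peptide concentration (Hst 5 31 μM, hBD-2 11.6 μM, hBD-3 0.8 μM); 500-cell aliquots plated on YNB agar for 48 h at room temperature; loss of viability versus buffer-only control; triplicate.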

Candida albicans [19] = test: Survival of Candida albicans at 11.6 uM in presence of 0.5 mM MgCl2; assay type: functional
In short: (§5)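 Cells at 10⁶/ml in 10 mM sodium phosphate pH 7.4 supplemented with 0.5, 1, 5 or 25 mM CaCl₂, MgCl₂, NaCl or KCl; hBD-2 11.6 μM for 1 h at 30°C; colonies counted on YNB agar after 48 h at room temperature; survival relative to buffer-only cells; at least three independent experiments, mean ± SD.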

Candida albicans [20] = test: Antimicrobial activity against Candida albicans at 11.6 uM in presence of 50 mM NaPB; assay type: functional; in short: as §3
Candida albicans [21] = test: Cell death in Candida albicans CAF4-2 in presence of 1 mM NaN3 relative to control; assay type: functional
Nakaseomyces glabratus [22] = test: Fungicidal activity against Candida glabrata 931010 at 11.6 uM; assay type: functional; in short: as §4
Candida albicans [23] = test: Survival of Candida albicans at 11.6 uM in presence of 0.5 mM KCl; assay type: functional; in short: as §5
Candida albicans [24] = test: Survival of Candida albicans at 11.6 uM in presence of 0.5 mM NaCl; assay type: functional; in short: as §5
Candida albicans [25] = test: Survival of Candida albicans at 11.6 uM in presence of 5 mM MgCl2; assay type: functional; in short: as §5
Candida albicans [26] = test: Survival of Candida albicans at 11.6 uM in presence of 0.5 mM CaCl2; assay type: functional; in short: as §5
Candida albicans [27] = test: Antimicrobial activity against Candida albicans at 11.6 uM in presence of 20 mM NaPB; assay type: functional; in short: as §3
Candida albicans [28] = test: Antimicrobial activity against Candida albicans at 11.6 uM in presence of 100 mM NaPB; assay type: functional; in short: as §3
Candida albicans [29] = test: Fungicidal activity against Candida albicans CAF4-2 at 11.6 uM; assay type: functional; in short: as §4
Candida albicans [30] = test: Survival of Candida albicans at 11.6 uM in presence of 5 mM CaCl2; assay type: functional; in short: as §5

CC[C@H](C)[C@H](NC(=O)CN)C(=O)NCC(=O)N[C@@H](CC(=O)O)C(=O)N1CCC[C@H]1C(=O)N[C@H](C(=O)N[C@H](C(=O)N[C@@H](CS)C(=O)N[C@@H](CC(C)C)C(=O)N[C@@H](CCCCN)C(=O)N[C@@H](CO)C(=O)NCC(=O)N[C@@H](C)C(=O)N[C@H](C(=O)N[C@@H](CS)C(=O)N[C@@H](Cc1cnc[nH]1)C(=O)N1CCC[C@H]1C(=O)N[C@H](C(=O)N[C@@H](Cc1ccccc1)C(=O)N[C@@H](CS)C(=O)N1CCC[C@H]1C(=O)N[C@@H](CCCNC(=N)N)C(=O)N[C@@H](CCCNC(=N)N)C(=O)N[C@@H](Cc1ccc(O)cc1)C(=O)N[C@@H](CCCCN)C(=O)N[C@@H](CCC(N)=O)C(=O)N[C@H](C(=O)NCC(=O)N[C@H](C(=O)N[C@@H](CS)C(=O)NCC(=O)N[C@@H](CC(C)C)C(=O)N1CCC[C@H]1C(=O)NCC(=O)N[C@H](C(=O)N[C@@H](CCCCN)C(=O)N[C@@H](CS)C(=O)N[C@@H](CS)C(=O)N[C@@H](CCCCN)C(=O)N[C@@H](CCCCN)C(=O)N1CCC[C@H]1C(=O)O)[C@H](C)O)[C@H](C)O)[C@@H](C)CC)C(C)C)[C@@H](C)CC)[C@H](C)O)C(C)C
Activity (Candida albicans [1]): 10.3% | Activity (Candida albicans [2]): Active

CC[C@H](C)[C@H](NC(=O)CN)C(=O)N[C@H](C(=O)N[C@@H](CC(N)=O)C(=O)N[C@H](C(=O)N[C@@H](CC(C)C)C(=O)N[C@@H](CCC(N)=O)C(=O)N[C@@H](CCCCN)C(=O)N[C@@H](Cc1ccc(O)cc1)C(=O)N[C@@H](Cc1ccc(O)cc1)C(=O)N[C@@H](CS)C(=O)N[C@@H](CCCNC(=N)N)C(=O)N[C@H](C(=O)N[C@@H](CCCNC(=N)N)C(=O)NCC(=O)NCC(=O)N[C@@H](CCCNC(=N)N)C(=O)N[C@@H](CS)C(=O)N[C@@H](C)C(=O)N[C@H](C(=O)N[C@@H](CC(C)C)C(=O)N[C@@H](CO)C(=O)N[C@@H](CS)C(=O)N[C@@H](CC(C)C)C(=O)N1CCC[C@H]1C(=O)N[C@@H](CCCCN)C(=O)N[C@@H](CCC(=O)O)C(=O)N[C@@H](CCC(=O)O)C(=O)N[C@@H](CCC(N)=O)C(=O)N[C@H](C(=O)NCC(=O)N[C@@H](CCCCN)C(=O)N[C@@H](CS)C(=O)N[C@@H](CO)C(=O)N[C@H](C(=O)N[C@@H](CCCNC(=N)N)C(=O)NCC(=O)N[C@@H](CCCNC(=N)N)C(=O)N[C@@H](CCCCN)C(=O)N[C@@H](CS)C(=O)N[C@@H](CS)C(=O)N[C@@H](CCCNC(=N)N)C(=O)N[C@@H](CCCNC(=N)N)C(=O)N[C@@H](CCCCN)C(=O)N[C@@H](CCCCN)C(=O)O)[C@@H](C)O)[C@@H](C)CC)C(C)C)C(C)C)[C@@H](C)O)[C@@H](C)CC
Activity (Candida albicans [3]): 36% | Activity (Candida albicans [4]): <10% | Activity (Nakaseomyces glabratus [5]): 11.5% | Activity (Candida albicans [6]): 18% | Activity (Nakaseomyces glabratus [7]): 53.2% | Activity (Candida albicans [8]): 98.2% | Activity (Candida albicans [9]): 98.2% | Activity (Candida albicans [10]): 63%

C[C@H](NC(=O)[C@H](Cc1cnc[nH]1)NC(=O)[C@H](CO)NC(=O)[C@@H](N)CC(=O)O)C(=O)N[C@@H](CCCCN)C(=O)N[C@@H](CCCNC(=N)N)C(=O)N[C@@H](Cc1cnc[nH]1)C(=O)N[C@@H](Cc1cnc[nH]1)C(=O)NCC(=O)N[C@@H](Cc1ccc(O)cc1)C(=O)N[C@@H](CCCCN)C(=O)N[C@@H](CCCNC(=N)N)C(=O)N[C@@H](CCCCN)C(=O)N[C@@H](Cc1ccccc1)C(=O)N[C@@H](Cc1cnc[nH]1)C(=O)N[C@@H](CCC(=O)O)C(=O)N[C@@H](CCCCN)C(=O)N[C@@H](Cc1cnc[nH]1)C(=O)N[C@@H](Cc1cnc[nH]1)C(=O)N[C@@H](CO)C(=O)N[C@@H](Cc1cnc[nH]1)C(=O)N[C@@H](CCCNC(=N)N)C(=O)NCC(=O)N[C@@H](Cc1ccc(O)cc1)C(=O)O [HISTATIN 5]
Activity (Candida albicans [11]): Active | Activity (Nakaseomyces glabratus [12]): 29.4% | Activity (Candida albicans [13]): inactive | Activity (Candida albicans [14]): 11% | Activity (Candida albicans [15]): 97.5% | Activity (Nakaseomyces glabratus [16]): 12.2%

CC[C@H](C)[C@H](NC(=O)CN)C(=O)NCC(=O)N[C@@H](CC(=O)O)C(=O)N1CCC[C@H]1C(=O)N[C@H](C(=O)N[C@H](C(=O)N[C@@H](CS)C(=O)N[C@@H](CC(C)C)C(=O)N[C@@H](CCCCN)C(=O)N[C@@H](CO)C(=O)NCC(=O)N[C@@H](C)C(=O)N[C@H](C(=O)N[C@@H](CS)C(=O)N[C@@H](Cc1cnc[nH]1)C(=O)N1CCC[C@H]1C(=O)N[C@H](C(=O)N[C@@H](Cc1ccccc1)C(=O)N[C@@H](CS)C(=O)N1CCC[C@H]1C(=O)N[C@@H](CCCNC(=N)N)C(=O)N[C@@H](CCCNC(=N)N)C(=O)N[C@@H](Cc1ccc(O)cc1)C(=O)N[C@@H](CCCCN)C(=O)N[C@@H](CCC(N)=O)C(=O)N[C@H](C(=O)NCC(=O)N[C@H](C(=O)N[C@@H](CS)C(=O)NCC(=O)N[C@@H](CC(C)C)C(=O)N1CCC[C@H]1C(=O)NCC(=O)N[C@H](C(=O)N[C@@H](CCCCN)C(=O)N[C@@H](CS)C(=O)N[C@@H](CS)C(=O)N[C@@H](CCCCN)C(=O)N[C@@H](CCCCN)C(=O)N1CCC[C@H]1C(=O)O)[C@@H](C)O)[C@@H](C)O)[C@@H](C)CC)C(C)C)[C@@H](C)CC)[C@@H](C)O)C(C)C
Activity (Candida albicans [17]): 95% | Activity (Nakaseomyces glabratus [18]): 89.6% | Activity (Candida albicans [19]): 58.4% | Activity (Candida albicans [20]): 29% | Activity (Candida albicans [21]): 15% | Activity (Nakaseomyces glabratus [22]): 20.2% | Activity (Candida albicans [23]): 18% | Activity (Candida albicans [24]): 24% | Activity (Candida albicans [25]): 97.6% | Activity (Candida albicans [26]): 69% | Activity (Candida albicans [27]): 54% | Activity (Candida albicans [28]): 24% | Activity (Candida albicans [29]): 95% | Activity (Candida albicans [30]): 86%

— ChEMBL document CHEMBL1142155, “Human beta-defensins kill Candida albicans in an energy-dependent and salt-sensitive manner without causing membrane disruption” (2007)
